Sampled rows, rich in hits. Any-hit rate of the full collection: about 4%.
OX1R antag-1 – human HCRTR1 antagonism; 330,000 tested, 0.43% active; CHO/OX1R cells, Fluo-8 calcium fluorescence, orexin A; O43613; inhibition, % at 5 µM; AID 434989;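 active = inhibition above its plate's threshold, mean inhibition of all tested compounds on the plate plus 3 SD, cut at about 37% in these data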
Target sequence (O43613 whole entry, looked up): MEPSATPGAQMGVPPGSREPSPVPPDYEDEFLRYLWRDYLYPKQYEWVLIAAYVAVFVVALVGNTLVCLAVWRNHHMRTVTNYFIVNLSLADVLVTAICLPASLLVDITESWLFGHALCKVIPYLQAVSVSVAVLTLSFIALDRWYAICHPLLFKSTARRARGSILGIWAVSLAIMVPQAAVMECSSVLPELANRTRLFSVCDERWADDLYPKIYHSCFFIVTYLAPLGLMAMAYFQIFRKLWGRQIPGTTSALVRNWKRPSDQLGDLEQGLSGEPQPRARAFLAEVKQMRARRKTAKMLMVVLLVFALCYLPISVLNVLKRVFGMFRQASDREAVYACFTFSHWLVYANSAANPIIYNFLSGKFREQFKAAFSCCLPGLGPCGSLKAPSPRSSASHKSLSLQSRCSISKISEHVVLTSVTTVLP
OX1R antag-2 – antagonists of human orexin 1 receptor (OX1R) | 330,000 tested, 1.8% active | OX1R-expressing cells, FRET antagonist read-out | O43613 | AID 485270 | inhibition, % at 6.6 µM; in the data active = inhibition mostly above about 38%, no sharp cut-off; inactive = mostly below about 40%
CHO parental Ca – counter-screen: ATP calcium response change in parental CHO cells; parental CHO-K1, ATP-induced calcium, Fluo-8 fluorescence; inhibition, % at 5.6 µM; 330,000 tested, 0.63% active;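 active = inhibition above that plate's mean sample inhibition plus 3 SD, cut at about 26% in these data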
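Assay system: parental CHO cells; Read-out basis: percent inhibition of ATP-evoked calcium rise, normalized to controls; Benchmarks: ATP and no-ATP DMSO wells; Compound dosing: single nominal dose of 5.6 µM per compound; Signal: Fluo-8 calcium dye fluorescence; Also added: ATP as calcium-mobilizing challenge; Repeats: singlicate.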
TAAR1 agonist – human TAAR1 agonism | Q96RJ0 | CHO RD-HGA16 TAAR1, Fluo-8 calcium fluorescence; vehicle wells 0%, saturating PEA agonist 100% | activation, % at 3 µM | 360,000 tested, 0.99% active | AID 624467;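 active = activation above the mean activation of all test compounds in the run plus 3 SD, cut at about 38% in these data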
Target sequence (Q96RJ0 whole entry, looked up): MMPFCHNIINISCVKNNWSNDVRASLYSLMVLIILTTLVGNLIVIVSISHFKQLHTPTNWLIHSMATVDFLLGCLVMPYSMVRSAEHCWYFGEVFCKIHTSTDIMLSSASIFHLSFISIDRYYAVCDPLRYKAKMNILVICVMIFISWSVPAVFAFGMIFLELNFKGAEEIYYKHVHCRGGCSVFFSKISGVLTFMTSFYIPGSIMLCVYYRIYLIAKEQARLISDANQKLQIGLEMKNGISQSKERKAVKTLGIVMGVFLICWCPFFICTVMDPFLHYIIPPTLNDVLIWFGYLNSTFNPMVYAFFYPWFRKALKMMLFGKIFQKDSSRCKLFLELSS
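Test system: RD-HGA16 (CHO) cells co-expressing Gα16 and hTAAR1; dosing: one-point dosing at 3 µM (nominal); timing: 17-24 h seeding, 75 min 37 °C dye, 30 min RT; signal: kinetic Fluo-8 calcium fluorescence; read-out basis: % activation relative to PEA EC100 response; controls: DMSO and PEA EC100; replicates: n 1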
TAAR1 antagonist – antagonists of human TAAR1; Q96RJ0; CHO RD-HGA16 TAAR1, Fluo-8 calcium fluorescence, antagonist; inhibition, % at 3 µM; 360,000 tested, 1.5% active;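 active = inhibition above a per-plate cutoff, the mean inhibition of test compounds on that plate plus 3 SD, cut at about 49% in these data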
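Test system: CHO RD-HGA16 cells bearing hTAAR1 | Reagent: β-PEA, EC80 | Compound dosing: 3 µM, single point | Schedule: Dye loading 75 min at 37 °C, then 30 min room temperature | Signal: Calcium fluorescence with Fluo-8 | Evaluation: Percent inhibition of PEA-evoked calcium signal, max/basal emission ratio | Control set: DMSO-only wells and EC80 β-PEA-stimulated wells | Repeats: Singlicate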
OX1R HTRF confirm – OX1R (human) antagonism, HTRF confirmed. shares compounds with OX1R antag-2. OX1R-expressing cells, HTRF antagonist assay. inhibition, % at 6.6 µM. 1,800 tested, 49% active; in the data active = inhibition above about 55%;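 note: CHO cells expressing OX1R stimulated with orexin A at about EC80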
CHO-K1 HTRF cnt – signal in parental CHO-K1 cells, OX1R antagonist counter-screen; shares compounds with OX1R antag-2; HTRF counterscreen; inhibition, % at 6.6 µM; 1,800 tested, 48% active; in the data active = inhibition above about 17%
Of the large screens only hits and unclear results are named; the others gave an inactive call (follow-up assays come after a bar, where shown).

O=C(CCNS(=O)(=O)c1cccc2nsnc12)N1CCN(c2ccccn2)CC1	OX1R antag-2 127.3 (no result: TAAR1 agonist, TAAR1 antagonist) | OX1R HTRF confirm inactive | CHO-K1 HTRF cnt 22.6
CCCCN(CCCC)CCCNC(=O)Cn1cc(C)c(=O)[nH]c1=O	none (no result: OX1R antag-1, OX1R antag-2, CHO parental Ca)
Cc1cccc(NC(=O)CSc2nnc(-c3cc(C)n(-c4ccccc4)c3C)o2)c1C	none
COc1ccc(-c2cc(=O)c3ccccc3s2)cc1	OX1R antag-2 83 | OX1R HTRF confirm 85 | CHO-K1 HTRF cnt inactive
S=C(NCc1ccc(Cl)cc1)Nc1ccccc1	none
Fc1ccc(-n2nnc(-c3nccs3)n2)cc1	none
CCOc1ccc(N2CC(C(=O)Nc3c(C)n(C)n(-c4ccccc4)c3=O)CC2=O)cc1 (stereo not drawn)	none
C=CCN(CC=C)CCOc1cccc(Oc2ccccc2)c1	none
Nc1[nH]c(C(=O)c2ccccc2)c(-c2ccc3ccccc3c2)c1C(=O)NCc1ccc(-c2ccccc2)cc1	none (no result: OX1R antag-1, OX1R antag-2, CHO parental Ca)
COc1cccc(C(=O)N(Cc2cc3cc(C)ccc3[nH]c2=O)C(C)C)c1	OX1R antag-2 77 | OX1R HTRF confirm 68 | CHO-K1 HTRF cnt inactive
NS(=O)(=O)c1ccc(CCNC(=O)CSc2nnc3ccccn23)cc1	none
CCOc1ccc(-c2nnc(-c3cccs3)o2)cc1OCC	none
COCCN(C(=S)Nc1cccc(C)c1)C(C)c1cccs1 (stereo not drawn)	none
COc1ccc(C(=O)OCC(=O)NCc2ccccc2)c(OC)c1OC	none
CC(c1ccco1)N(C(=O)c1ccccc1NS(=O)(=O)c1ccc(Cl)c([N+](=O)[O-])c1)c1ccccn1 (stereo not drawn)	OX1R antag-2 98 | OX1R HTRF confirm inactive | CHO-K1 HTRF cnt inactive
COc1ccc(-n2nc(C(=O)N3CCCCC3)c(C)c(C#N)c2=O)cc1	OX1R antag-2 113 | OX1R HTRF confirm 77 | CHO-K1 HTRF cnt 50
COC(=O)c1nn(-c2ccc(Oc3ccccc3)cc2)c(=O)cc1O	none
Oc1cccc(Nc2nc(O)c(/C=C3\C=Nc4ccccc43)s2)c1	none
COc1ccc(-n2c(C)cc(=O)[nH]c2=O)cc1	none
COc1ccc(OC)c(/C=N/NC(=O)c2cc[n+](Cc3ccccc3)cc2)c1	OX1R antag-2 108 | OX1R HTRF confirm 64 | CHO-K1 HTRF cnt 46
COCC1CN(CCc2ccc(F)cc2)S(=O)(=O)c2c(F)cccc2O1 (stereo not drawn)	none (no result: OX1R antag-1, OX1R antag-2, CHO parental Ca)
CCCN1CCCCC(NC(=O)OC(C)(C)C)C1=O (stereo not drawn)	none (no result: OX1R antag-1, OX1R antag-2, CHO parental Ca)
COc1cccc(C(=O)NC2CC3CCCC(C2)N3CC(=O)Nc2ccccc2C(F)(F)F)c1 (stereo not drawn)	OX1R antag-2 89.7 | OX1R HTRF confirm 89.1 | CHO-K1 HTRF cnt inactive
Clc1cccc(Nc2nc(-c3ccncc3)cs2)c1	OX1R antag-2 80 | OX1R HTRF confirm inactive | CHO-K1 HTRF cnt inactive
CC(C)(C)c1cc[n+](-c2nc([O-])sc2C=O)cc1	OX1R antag-2 79 | OX1R HTRF confirm 72 | CHO-K1 HTRF cnt 74
CC(=O)NC1=C(NC2CCS(=O)(=O)C2)C(=O)c2ccccc2C1=O (stereo not drawn)	OX1R antag-2 141 | OX1R HTRF confirm 69 | CHO-K1 HTRF cnt 94
Cc1ccc2nc3c(cc(C(=O)NCCc4ccccc4)c(=N)n3CCN3CCOCC3)c(=O)n2c1	OX1R antag-2 97 (no result: TAAR1 agonist, TAAR1 antagonist) | OX1R HTRF confirm 64 | CHO-K1 HTRF cnt 69
c1cncc(-c2nc(N3CCCCCC3)c3ccccc3n2)c1	none
Cc1c(C#N)c(O)[nH]c(=O)c1N=Nc1ccc(Cl)c(C(=O)O)c1	none
N#CCCn1c2ccccc2c2nc3ccccc3nc21	OX1R antag-2 77 | OX1R HTRF confirm 84 | CHO-K1 HTRF cnt inactive
O=C(CCNS(=O)(=O)c1cccc2nsnc12)N1CCc2ccccc21	OX1R antag-2 94.7 | OX1R HTRF confirm inactive | CHO-K1 HTRF cnt 21.6
CC(=O)c1sc2nsc(SCCN3CCCC3)c2c1N	none
N#Cc1cc2c(=O)n3ccccc3nc2n(CCCn2ccnc2)c1=N	OX1R antag-2 82 | OX1R HTRF confirm inactive | CHO-K1 HTRF cnt 68
CCOC(=O)N[C@H](C(=O)N1CCC[C@H]1C(=O)NCc1ccccc1)C(C)C	none (no result: OX1R antag-1, OX1R antag-2, CHO parental Ca)
Cc1noc(C)c1S(=O)(=O)Nc1ccc(O)c2c(=O)cc(-c3ccccc3Cl)oc12	OX1R antag-2 85 | OX1R HTRF confirm 93 | CHO-K1 HTRF cnt inactive
CCOC(=O)c1cc2[nH]c3ccccc3c2[n+](-c2ccc([N+](=O)[O-])cc2)c1C	OX1R antag-2 114 | OX1R HTRF confirm inactive | CHO-K1 HTRF cnt 75
CC(=O)N(C1=C(N2CCOCC2)C(=O)c2ccccc2C1=O)c1ccc(C(=O)O)cc1	OX1R antag-2 125 | OX1R HTRF confirm 98 | CHO-K1 HTRF cnt 86
COc1ccc(CCN2C(=O)c3cccnc3C2=O)cc1OC	OX1R antag-2 82 | OX1R HTRF confirm inactive | CHO-K1 HTRF cnt 21
Cc1cccn2c(=O)c3cc(C#N)c(=O)n(-c4c(C)n(C)n(-c5ccccc5)c4=O)c3nc12	OX1R antag-2 147 | OX1R HTRF confirm inactive | CHO-K1 HTRF cnt 55
COc1cccc(N2CCN(C(=O)c3ccc(-c4ccccc4)cc3)CC2)c1	none
O=C(O)CCCCCNc1ccc2nsnc2c1[N+](=O)[O-]	OX1R antag-2 117 | OX1R HTRF confirm 74 | CHO-K1 HTRF cnt 112
CC(OC(=O)CCN1C(=O)C2CC=CCC2C1=O)C(=O)Nc1ccc(F)cc1 (stereo not drawn)	none (no result: OX1R antag-1, OX1R antag-2, CHO parental Ca)
O=C(C(=O)N1CCC(CNS(=O)(=O)c2ccc(C(F)(F)F)cc2)CC1)c1cccs1	none (no result: OX1R antag-1, OX1R antag-2, CHO parental Ca)
O=C(Cn1cnc2sc(-c3ccccc3)cc2c1=O)NCc1ccccc1	none
CC(C)c1cc[n+](-c2nc([O-])sc2C=O)cc1	OX1R antag-2 98 | OX1R HTRF confirm inactive | CHO-K1 HTRF cnt 64
COc1ccc(/C(O)=C2/C(=O)C(=O)N(CCN3CCOCC3)C2c2ccccn2)cc1OC (stereo not drawn)	OX1R antag-2 134.7 | OX1R HTRF confirm inactive | CHO-K1 HTRF cnt 28.5
Cc1ccc2nc3c(cc(C(=O)NCC4CCCO4)c(=N)n3CC3CCCO3)c(=O)n2c1 (stereo not drawn)	OX1R antag-2 140 (no result: TAAR1 agonist, TAAR1 antagonist) | OX1R HTRF confirm inactive | CHO-K1 HTRF cnt 72
CCN1C(=O)c2cccc3c(Cl)ccc(c23)C1=O	none
Cc1cccn2c(=O)c3cc(C(N)=S)c(=N)n(CCCN4CCOCC4)c3nc12	none
N/C(=N\OC(=O)c1ccc(Cl)c([N+](=O)[O-])c1)c1ccccn1	OX1R antag-2 114 | OX1R HTRF confirm inactive | CHO-K1 HTRF cnt 58

High-throughput results as filed in PubChem.
